Test results reported in ChEMBL document CHEMBL4680077, “Differentiation of skeletal osteogenic progenitor cells to osteoblasts with 3,4-diarylbenzopyran based amide derivatives: Novel osteogenic agents” (Eur J Med Chem, 2016).
Calls of active or inactive are those of the source. No cut-off for these calls is given here.

Columns and labels:
Calvarial osteoblast = experiment: Induction of osteoblast differentiation in mouse calvarial osteoblast assessed as increase in OCN mRNA expression at 1 pM incubated for 48 hrs by qPCR analysis; format: functional, cell-based
Procedure, shortened: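 Calvarial osteoblasts were treated at 1 pM for 24 and 48 h. Total RNA was extracted with TRIzol, and cDNA was made from 2 µg RNA. qPCR ran 40 cycles for BMP-2, RUNX-2, OCN and collagen type 1, with normalization to GAPDH. Mean ± SEM of three independent experiments.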

[1] = AUC (0 to infinity) in Sprague-Dawley rat at 1 mg/kg, iv measured upto 24 hrs by LC-MS/MS analysis; format: ADME, organism-based; design: route intravenous, dose 1 mg/kg, time <=24; details: in vivo
Procedure, shortened: (§1)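 Female Sprague-Dawley rats (n = 4 per route), fasted overnight; 1 mg/kg oral (0.25% CMC) or i.v. tail-vein bolus (DMSO-PEG400-ethanol-water). Plasma was sampled to 24 h and assayed by LC-MS/MS (0.5-200 ng/mL). Non-compartmental AUC0-∞ = AUC0-t + Clast/kel; mean ± S.D.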

[2] = Half life in Sprague-Dawley rat at 1 mg/kg, po measured upto 24 hrs by LC-MS/MS analysis; format: ADME, organism-based; details: in vivo
Procedure, shortened: (§2)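 Female Sprague-Dawley rats (n = 4), fasted overnight 12–14 h, dosed orally at 1 mg kg-1 as a 0.25% CMC suspension and fed 3 h post-dose. Retro-orbital blood was taken from 0.25 to 24 h. Plasma was hexane-extracted and assayed by LC-MS/MS. Cmax and Tmax were read from the data; other parameters came from non-compartmental analysis. Mean ± S.D.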

[3] = Tmax in Sprague-Dawley rat at 1 mg/kg, po measured upto 24 hrs by LC-MS/MS analysis; format: ADME, organism-based; details: in vivo; procedure, shortened: as §2
[4] = Cmax in Sprague-Dawley rat at 1 mg/kg, po measured upto 24 hrs by LC-MS/MS analysis; format: ADME, organism-based; design: route oral, dose 1 mg/kg, time <=24; details: in vivo; procedure, shortened: as §2
[5] = AUC (0 to 24 hrs) in Sprague-Dawley rat at 1 mg/kg, po measured upto 24 hrs by LC-MS/MS analysis; format: ADME, organism-based; design: route oral, dose 1 mg/kg, time <=24; details: in vivo
Procedure, shortened: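 Female Sprague-Dawley rats (n = 4 per route), fasted overnight (12-14 h); 1 mg/kg orally in 0.25% CMC suspension, or an i.v. tail-vein bolus in DMSO-PEG400-ethanol-water (4:3:1:2). Retro-orbital blood was taken up to 24 h, and plasma was extracted with n-hexane (halofantrine IS). LC-MS/MS linear range 0.5-200 ng/mL. AUC0-24 was calculated by the linear trapezoidal rule, non-compartmental; mean ± S.D.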

[6] = AUC (0 to infinity) in Sprague-Dawley rat at 1 mg/kg, po measured upto 24 hrs by LC-MS/MS analysis; format: ADME, organism-based; design: route oral, dose 1 mg/kg, time <=24; details: in vivo; procedure, shortened: as §1
[7] = Acute toxicity in Swiss albino mouse assessed as body weight at 300 mg/kg, po measured on day 7 (reference value: 22.75 +/- 0.38 g); format: organism-based; details: in vivo, 168 h, time 7 day
[8] = Acute toxicity in Swiss albino mouse assessed as haemoglobin level at 1000 mg/kg, po measured after 7 days (reference value: 10.86 +/- 0.87 g/dL); format: organism-based; details: in vivo, 168 h, time 7 day
[9] = Acute toxicity in Swiss albino mouse assessed as RBC count at 300 mg/kg, po measured after 7 days (Rvb =6.0 +/- 0.28 million/mm3); format: organism-based; details: in vivo, 168 h, time 7 day
[10] = Acute toxicity in Swiss albino mouse assessed as WBC count per thousand/mm3 at 1000 mg/kg, po measured after 7 days (reference value: 6.84 +/- 0.83 /mm3); format: organism-based; details: in vivo, 168 h, time 7 day
[11] = Acute toxicity in Swiss albino mouse assessed as SGOT level at 1000 mg/kg, po measured after 7 days (reference value: 31.99 +/- 3.37 U/L); format: organism-based; details: in vivo, 168 h, time 7 day
[12] = Acute toxicity in Swiss albino mouse assessed as triglycerides level at 50 mg/kg, po measured after 7 days (reference value: 58.51 +/- 10.82 mg/dL); format: organism-based; details: in vivo, 168 h, time 7 day
[13] = Acute toxicity in Swiss albino mouse assessed as cholesterol level at 300 mg/kg, po measured after 7 days (reference value: 265.76 +/- 24.78 mg/dL); format: organism-based; details: in vivo, 168 h, time 7 day
[14] = Acute toxicity in Swiss albino mouse assessed as tissue protein level at 1000 mg/kg, po measured after 7 days (reference value: 0.029 +/- 0.004 mg/ml); format: organism-based; details: in vivo, 168 h, time 7 day
[15] = Acute toxicity in Swiss albino mouse assessed as neutrophil count at 1000 mg/kg, po measured after 7 days (reference value: 41.50 +/- 4.08 %); format: organism-based; details: in vivo, 168 h, time 7 day
[16] = Acute toxicity in Swiss albino mouse assessed as lymphocyte count at 5 mg/kg, po measured after 7 days (reference value: 37.97 +/- 1.80 %); format: organism-based; details: in vivo, 168 h, time 7 day
[17] = Acute toxicity in Swiss albino mouse assessed as monocyte count at 50 mg/kg, po measured after 7 days (reference value: 12.58 +/- 2.86 %); format: organism-based; details: in vivo, 168 h, time 7 day
[18] = Acute toxicity in Swiss albino mouse assessed as eosinophil count at 1000 mg/kg, po measured after 7 days (reference value: 6.34 +/- 1.04 %); format: organism-based; details: in vivo, 168 h, time 7 day
[19] = Acute toxicity in Swiss albino mouse assessed as basophil count at 1000 mg/kg, po measured after 7 days (reference value: 1.50 +/- 0.29 %); format: organism-based; details: in vivo, 168 h, time 7 day
[20] = Acute toxicity in Swiss albino mouse assessed as absolute liver weight at 50 mg/kg, po measured after 7 days (reference value: 1.11 +/- 0.04 g); format: organism-based; details: in vivo, 168 h, time 7 day
[21] = Acute toxicity in Swiss albino mouse assessed as absolute lung weight at 50 mg/kg, po measured after 7 days (reference value: 0.16 +/- 0.01 g); format: organism-based; details: in vivo, 168 h, time 7 day
[22] = Acute toxicity in Swiss albino mouse assessed as absolute uterus weight at 50 mg/kg, po measured after 7 days (reference value: 0.27+/- 0.07 g); format: organism-based; details: in vivo, 168 h, time 7 day
[23] = Acute toxicity in Swiss albino mouse assessed as absolute ovary weight at 300 mg/kg, po measured after 7 days (reference value: 0.04+/- 0.02 g); format: organism-based; details: in vivo, 168 h, time 7 day
[24] = Acute toxicity in Swiss albino mouse assessed as absolute testes weight at 300 mg/kg, po measured after 7 days (reference value: 0.15+/- 0.01 g); format: organism-based; details: in vivo, 168 h, time 7 day
[25] = Acute toxicity in Swiss albino mouse assessed as relative liver weight at 5 mg/kg, po measured after 7 days (reference value: 6.81 +/- 2.14 %); format: organism-based; details: in vivo, 168 h, time 7 day
[26] = Acute toxicity in Swiss albino mouse assessed as relative kidney weight at 50 mg/kg, po measured after 7 days (reference value: 1.25 +/- 0.08 %); format: organism-based; details: in vivo, 168 h, time 7 day
[27] = Acute toxicity in Swiss albino mouse assessed as relative ovary weight at 50 mg/kg, po measured after 7 days (reference value: 0.07 +/- 0.02 %); format: organism-based; details: in vivo, 168 h, time 7 day
[28] = Acute toxicity in Swiss albino mouse assessed as observational changes at 5 to 1000 mg/kg, po measured after 7 days; format: organism-based; details: in vivo, 168 h, dose 5-1000 mg/kg, time 7 day
Procedure, shortened: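 Acute oral toxicity per OECD guidelines 420, 423 and 425. Swiss albino mice received a single oral dose at 5, 50, 300 or 1000 mg kg1 body weight, with vehicle controls. Animals were watched for morbidity, mortality and observational changes over 7 days. Tail-vein blood was then taken for hematology and serum biochemistry. Organs were inspected at sacrifice. n = 6 per group.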

Compound: CCCCN(C)C(=O)CCCCOc1ccc([C@H]2c3ccc(OC)cc3OC(C)(C)[C@@H]2c2ccccc2)cc1
- Activity (Calvarial osteoblast): Active
- AUC(0-inf) [1]: 906 ng·h/mL
- half-life [2]: 3.62 h
- Tmax [3]: 1.5 h
- Cmax [4]: 38.9 ng/mL
- AUC(0-t) [5]: 114 ng·h/mL
- AUC [6]: 119.404 ng·h/mL
- Activity [7]: 23.31 g
- Activity [8]: 11.35 g/dL
- Activity [9]: 7.31 million/mm3
- Activity [10]: 5.1 /mm3
- Activity [11]: 38.6 U/L
- Activity [12]: 83.78 mg/dL
- Activity [13]: 257.26 mg/dL
- Activity [14]: 0.032 mg/mL
- Activity [15]: 46.03%
- Activity [16]: 39.08%
- Activity [17]: 12.35%
- Activity [18]: 5.35%
- Activity [19]: 1.75%
- Activity [20]: 1.23 g
- Activity [21]: 0.2 g
- Activity [22]: 0.24 g
- Activity [23]: 0.06 g
- Activity [24]: 0.14 g
- Activity [25]: 4.84%
- Activity [26]: 1.09%
- Activity [27]: 0.33%
- Activity [28]: Non-Toxic
